# Screening data as filed in PubChem.
# PolyA inh: yeast polyadenylation inhibition | S. cerevisiae SKY197-pL101 polyadenylation reporter, beta-gal luminescence; efflux-impaired pdr1/pdr3 knockout yeast; score 100 = 6 SD above DMSO | activity score, % at 12 µM | hit rate 0.02% among 300,000;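 active = lowest replicate activity score at least 50, where 100 means six control SD above control mean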;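 also: yeast exposed to compound for 9 h at 30 °C; higher score means more reporter readthrough which indicates perturbed polyadenylation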
# NALP1 inh: inhibitors of NALP1 inflammasome in yeast | AID 2071 | hit rate 0.61% among 280,000 | S. cerevisiae NALP1/ASC/caspase-1 growth, X-gal OD620, 72 h | inhibition, % at 10 µM; in the data active = inhibition mostly above about 24%, no sharp cut-off; inactive = mostly below about 32%
# Pemphigus Ab inh: inhibitors of pemphigus antibody binding to human desmoglein-3. P32926. DSG3-coupled beads, scFv-anti-DSG3-GFP binding, flow cytometry; active compounds read low. binding (percent of control), % at 10 µM. hit rate 0.48% among 310,000;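 active = binding more than 3 SD below its plate's average and above zero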;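 also: hits lower antibody fragment binding to DSG3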
# Arrestin-AP2 inh: blocks beta-arrestin peptide binding to AP2 adaptin | AID 504490 | hit rate 0.31% among 340,000 | FITC-arrestin peptide / GST-AP2 beads, flow cytometry; AP2 beta2 appendage carries R879A mutation | inhibition, % at 10 µM;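 active = inhibition above a set limit, near 3 SD of compounds lacking own fluorescence, cut at about 54% in these data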;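 also: plate controls were DMSO wells for no effect and 5 µM unlabelled arrestin peptide for full effect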
#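 Test system: GST-tagged AP2 beta2-adaptin appendage (R879A) on 4 µm glutathione beads; also added: fluorescein-tagged arrestin peptide at 50 nM final; timing: 12 min plus 1 h, RT; signal: flow cytometry, FL1 (488/535 nm); read-out: percent drop in bead-associated FITC signal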
# NLRP3 yeast inh: inhibitors of NALP3 inflammasome in yeast | Yeast reconstituted NLRP3/ASC/caspase-1, beta-gal luminescence, 24 h | inhibition, % at 10 µM | hit rate 0.39% among 330,000;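 active = inhibition of 50% or more; inactive = inhibition below 50%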;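 also: plate controls were induced DMSO wells for no effect and uninduced yeast grown without galactose for full effect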
# ALR inh: blocks human ALR sulfhydryl oxidase activity. purified ALR, DTT oxidation, H2O2 HRP-luminol luminescence. inhibition, % (concentration not given with the values). hit rate 3.8% among 290,000;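 active = mean replicate inhibition above about 79%, with every replicate also reaching it, limit read from the data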
# Target sequence (P55789 whole entry, looked up): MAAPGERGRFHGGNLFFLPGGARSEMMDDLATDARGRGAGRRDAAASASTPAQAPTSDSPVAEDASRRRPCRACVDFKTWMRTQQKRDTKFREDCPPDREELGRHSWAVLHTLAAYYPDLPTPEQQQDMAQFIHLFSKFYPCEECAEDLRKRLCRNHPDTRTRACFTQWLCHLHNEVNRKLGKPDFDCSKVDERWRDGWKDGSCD
# * hit, by the source's call; ? = inconclusive; · = no result shown. Rows were chosen to be rich in hits. Some 4.6% of all compounds tested hit in one or more screens of this group.
SMILES,PolyA inh,NALP1 inh,Pemphigus Ab inh,Arrestin-AP2 inh,NLRP3 yeast inh,ALR inh
Cc1cc(C(=O)Nc2ccc(S(=O)(=O)Nc3onc(C)c3C)cc2)cs1,7,-62,91,23,6,97*
O=C1[C@H]2[C@@H](c3ccc(F)cc3)N3C(=O)N(c4cccc(Br)c4)C(=O)[C@@]3(Cc3ccc(Cl)cc3)[C@H]2C(=O)N1C1CCCCC1,-1,17,-6.5*,5,-1,4
CCSc1nnc(-c2ccccc2N=Cc2c(C)[nH]n(-c3ccccc3)c2=O)c(=O)[nH]1,-14,15,101,-1,-6,95*
c1cncc(CNc2ccc3c(c2)OCO3)c1,6,-4,100,19,0,80*
COc1ccccc1NCCC(=O)OCC(=O)NC1CCCCCC1,17,24,94,5,16,99*
CC(C)(C)OC(=O)N1CCC(C(=O)Nc2cccc(C(=O)NCc3ccccc3)c2)CC1,·,·,102,-9,·,·
Cc1cc(S(=O)(=O)N2CCN(CC(=O)N(C)Cc3ccccc3)CC2)ccc1Br,·,·,99,-12,12,·
COc1ccc(N2CCN(C3=CC(=O)N(c4cccc(Cl)c4)C3=O)CC2)cc1,16,24*,113,21,20,28
COc1cccc(N=CNc2cccc(OC)c2)c1,·,·,89,12,·,·
COc1ccc(CCC(=O)OCC(=O)NC2CCCC2)cc1OC,·,·,103,·,·,·
CCN(CC)CCCN(C(=O)c1cccc(C)c1)c1nc(-c2ccc(OC)cc2)cs1,-7,24,120,-1,29,96*
COc1cccc(/C=N/NC(=O)CSCC(=O)Nc2ccccc2)c1O,35,-14,101,-5,13,91*
S=c1[nH]nc(-c2cccc(Cl)c2)n1/N=C/c1ccco1,2,·,·,·,15,97*
O=C(Cc1ccccc1F)Nc1ccccc1N1CCCC1,-6,-49,106,-10,29,98*
COc1ccc(S(=O)(=O)N2CCOCC2)cc1NC(=O)COC(=O)c1oc2ccccc2c1C,·,·,106,-6,-10,-3
Cc1cc(N)n2ncc(-c3ccccc3)c2n1,-31,21,·,4,42,90*
Cc1ccc2c(c1)c(C)c(C)n2CC(O)CN1CCCCC1C (configuration not stated),0,-8,104,5,14,95*
CCN(CC)c1ccc2c(c1)CCCN2,-19,16,·,·,12,97*
Cc1nc2ccc(S(=O)(=O)NCC(=O)N(C)Cc3ccccc3)cc2s1,-16,-2,100,8,1,99*
Cc1cc(NC(=O)C(Cl)Cl)cc2c1OCO2,·,·,94,-1,·,·
CC1CCCCN1c1ccc(N)cc1C(N)=O (configuration not stated),6,-5,90,-4,-12,94*
CC1CN(S(=O)(=O)c2ccc(-c3nc4ccccc4s3)cc2)CC(C)O1 (configuration not stated),7,30*,97,-8,2,-8
Cc1ccc(CNC(=O)CS(=O)Cc2nc(-c3ccccc3C)oc2C)cc1 (configuration not stated),20,-9,95,5,12,26
Cc1ccc(C(=O)Nc2cccc(C(F)(F)F)c2)cc1NC(=O)c1csc(-c2ccncc2)n1,-4,8,108,-7,16,4
COc1cc(/C=N/N(C)C2=NS(=O)(=O)c3ccccc32)cc(OC)c1OC,8,14,102,9,11,-3
SMILES,PolyA inh,NALP1 inh,Pemphigus Ab inh,Arrestin-AP2 inh,NLRP3 yeast inh,ALR inh
Cn1c(CCNC(=O)c2ccccc2Cl)n[nH]c1=S,2,3,102,-2,12,96*
Cc1occc1-c1nnc(SCC(=O)c2cc3ccccc3oc2=O)o1,1,17,102,6,3,98*
O=C(CSc1nc2ccccc2c(=O)n1CCCN1CCOCC1)NCCc1ccccc1,·,·,103,32,13,-6
O=C(NCCC(=O)N1CCC2(CC1)NCCc1[nH]cnc12)c1cccc(Br)c1,-10,11,99,-9,14,-1
COC(=O)CCCC(=O)OC,·,·,103,10,2,·
Cc1cc(NC(=O)CCCN2C(=O)c3cccc4cccc(c34)C2=O)no1,4,15,92*,-24,-4,·
O=c1cc(CO)oc(CN2CCN(c3cccc(C(F)(F)F)c3)CC2)c1O,-7,23,106,-2,6,?
O=C(Nc1cccc(C(F)(F)F)c1)c1cncs1,-12,5,95,41,10,1
CCN(Cc1ccccc1)C(=O)C1CCN(Cc2ccc(SC)cc2)CC1,2,6,95,22,16,9
O=C(O)c1ccccc1C(=O)N1N=C2/C(=C/c3cccc([N+](=O)[O-])c3)CCCC2C1c1cccc([N+](=O)[O-])c1 (configuration not stated),-17,-7,·,14,-7,79*
Cc1c(O)nc(SCC(=O)Nc2cccc(C(F)(F)F)c2)n(-c2ccccc2)c1=O,16,8,109,6,17,99*
Cc1nc(-c2ccccn2)nc(N(C)c2ccccc2)c1Cl,-57,1,92,5,37,·
Cc1cc(Sc2nnc(/N=C/N(C)C)s2)c2ccccc2n1,5,7,91,12,47,98*
Cc1c(Cc2ccccc2)c(=O)oc2c(C)c(OCc3nn[nH]n3)ccc12,·,12,102,-6,14,70
CCOc1ncccc1C(=O)OCCCC(=O)c1ccc(Br)cc1,·,·,110,26,29,·
O=C(CCN=C1NS(=O)(=O)c2ccccc21)OCc1nnc(-c2ccccc2)o1,?,·,116,1,10,2
O=C(Nc1ccccc1)c1ccc(C(=O)Nc2ccccc2)nc1,-10,9,23*,10,15,-3
CCC1CCCCN1CCCNC(=O)c1cc2c(=O)oc3ccc(C)cc3c2s1 (configuration not stated),-6,12,118,-2,8,-1
O=[N+]([O-])c1ccc(N2CCN(S(=O)(=O)c3ccccc3)CC2)cc1,15,18,103,12,25,0
O=C(Nc1cccc(-c2nn[nH]n2)c1)c1csc2c1CCCC2,2,8,102,-7,6,99*
COc1ccc(OC)c(NC(=O)NNS(=O)(=O)c2ccc(C)cc2C)c1,23,-4,100,4,0,-3
CCn1c(SCC(=O)Nc2ccc(OC)c(OC)c2)nc2c(c1=O)SCC2,5,12,106,3,-2,99*
Cc1cccc(C)c1NC(=O)CN(C)C(=O)c1cc(S(=O)(=O)N2CCOCC2)ccc1N1CCCC1,7,·,102,47,-5,3
CCN(CC(=O)Nc1ccccc1C(F)(F)F)CC(=O)c1[nH]c(C)c(C(C)=O)c1C,·,·,105,·,·,·
CCC(CC)C1=NN2C(=N)/C(=C\c3cc(C)n(-c4cccc(C)c4)c3C)C(=O)N=C2S1,0,21,72*,1,9,3
